Test results published in ChEMBL document CHEMBL4513216, “Probing the Open Global Health Chemical Diversity Library for Multistage-Active Starting Points for Next-Generation Antimalarials” (ACS Infect Dis, 2020).

Assay: Toxicity liver stage against HepG2, at 10uM
Assay type: cell-based
Parameters: test concentration 10 uM, cell line HepG2-A16-CD81EGFP
Conditions: human, HepG2-A16-CD81EGFP cells; read-out: INHIBITION
Summary of the method: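 Uninfected HepG2-A16-CD81EGFP cells, 3 × 10^3 per well, 1536-well, plated on prespotted compound at 10 μM final, parasite-free screening media added to match infected plates; puromycin 10 μM positive, DMSO 0.5% negative; run in parallel with 48 h PbLuc assay at 37 °C, 5% CO2; viability by CellTiter-Glo luminescence, normalized to controls.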

| Structure (SMILES) | cytotoxicity at 10 µM |
| --- | --- |
| Cc1cccc(-c2noc([C@@H]3C[C@@H](O)CN3C3CCOCC3)n2)c1 | 4.9% |
| CC(C)c1ccc(-n2ncc(C(=O)NCC3COC(C)(C)O3)c2N)cc1 (stereo not given) | -0.726% |
| COCC(=O)N1CCC(=O)N(C2CCCC2)Cc2ccccc21 | -5.2% |
| CC[C@@H](C)[C@H](NC(=O)Cn1ccc2c(Cl)cccc21)C(=O)O | 2.88% |
| O=C(Nc1ccccn1)C1(n2cnnn2)CCCCC1 | -7.03% |
| CCNC(=O)N1CCN(c2nc3ccccc3n2C)CC1 | 0.739% |
| COc1nn(C)cc1C(=O)NCC(=O)NCc1cccnc1 | -6.32% |
| CC(C)CN1C[C@H]2CCN(C(=O)c3ccccn3)CC[C@H]2S1(=O)=O | 0.582% |
| CC(=O)N1CCC2(C1)C(=O)N(CC1CC1)c1ccccc12 (stereo not given) | 2.26% |
| O=C(Cc1ccsc1)NCC1Cn2nnc(-c3ccoc3)c2CO1 (stereo not given) | 17.6% |
| CS(=O)(=O)N1CCN(CC2CC2)c2ncccc2C1 | -152% |
| O=C(c1ccno1)N1CCC2(CC1)C(=O)Nc1ccccc12 | -134% |
| CCOc1ccc(C2SCC(=O)Nc3c2c(=O)[nH]n3C(CC)CC)cc1 (stereo not given) | 6.5% |
| CC(=O)N1CCC(Oc2ccc(Cl)cn2)CC1 | -19.5% |
| CCCNC(=O)c1sc(Nc2ccc(Cl)cn2)nc1C | -15.2% |
| COC[C@@]12CCO[C@@H]1CCN(C(=O)COc1ccccc1OC)C2 | -8.89% |
| CS(=O)(=O)NC[C@]12COC[C@H]1CN(C(=O)c1ccoc1)C2 | 4.34% |
| NCc1n[nH]c(-c2ccc(F)cc2)n1 | 0.186% |
| Cn1nc(Cl)cc1C(=O)N1CCC(C(=O)c2nc3ccccc3s2)CC1 | 3.34% |
| Cc1nnc(C2CCN(c3ccc(F)cc3)CC2)o1 | 0.207% |
| CN(C)C(=O)c1cccc(C2CCN(c3ncccn3)CC2)n1 | 1.24% |
| CS(=O)(=O)N[C@@H]1CN(C(=O)c2cc3ccccc3s2)C[C@H]1O | -0.378% |

| Structure (SMILES) | cytotoxicity at 10 µM |
| --- | --- |
| O=C(c1cc[nH]n1)N1CCCC1c1cc(Nc2ccccn2)n[nH]1 (stereo not given) | -13.8% |
| Cc1cnc(N)c(C(=O)C2CCN(C(=O)c3cnc(C)cn3)CC2)c1 | -19.7% |
| Cc1ccc(=O)n(CC2(O)CCN(Cc3cccs3)CC2)n1 | -5.72% |
| CNC(=O)c1ccc(C2CN(C(=O)c3c[nH]nc3C)CCO2)nc1 (stereo not given) | -19.3% |
| CC(=O)N(C)Cc1ccccc1NC(=O)c1ccccc1C | 1.18% |
| O=S1(=O)CCCN(Cc2ccccc2OCC(F)(F)F)CC1 | 9.11% |
| CC(=O)N1CCN(c2ccccc2CNc2ccc3[nH]ncc3c2)CC1 | 9.17% |
| CCN(CC)S(=O)(=O)NCC(O)c1c(Cl)cccc1Cl (stereo not given) | 8.66% |
| CCN(CC)C(=O)C1(NCc2nc(C)c(C)o2)CCCCC1 | 2.5% |
| NC(=O)C(NC(=O)CCc1ccc(Cl)s1)c1ccccc1 (stereo not given) | 1.28% |
| Cc1noc(C(C)N2CCN(CCn3ccccc3=O)CC2)n1 (stereo not given) | 5.31% |
| Cc1oc(CNC(=O)Cc2ccccc2Cl)cc1C(=O)O | 0.723% |
| CC(C)c1nc(C2CCCN(C(=O)CN3CCN(C)CC3)C2)no1 (stereo not given) | 3.8% |
| N#Cc1ccc(C(=O)N(Cc2ccncc2)C2CC2)cc1 | -8.53% |
| CCN(CCC(=O)NC1CC1)Cc1ccc(Cl)s1 | 3.88% |
| CCCS(=O)(=O)N1CCC(NC(=O)c2ccc(C)s2)CC1 | -11.4% |
| Cn1c(C(=O)N2CCC(C3OCCO3)CC2)c(Cl)c2ccccc21 | 13.7% |
| O=S(=O)(CCN1CCOC(Cn2cccn2)C1)c1ccccc1 (stereo not given) | -0.165% |
| COCC(C)NC(=O)NCCCc1cc(N)n(-c2ccccc2)n1 (stereo not given) | -12.2% |
| Cc1cc(C(=O)N2CCC(Nc3cccnc3)CC2)c(C)s1 | -141% |
| CN(C)C(CNC(=O)NCc1ccco1)c1cccs1 (stereo not given) | -3.29% |
| OCc1ccc(CNc2ccccc2CN2CCC(O)CC2)o1 | 1.85% |

| Structure (SMILES) | cytotoxicity at 10 µM |
| --- | --- |
| O=C(c1cnns1)N1CCN(c2ccc(F)cc2Cl)CC1 | -145% |
| CC(C)CCN1C(=O)CC(N(C)Cc2nc3ccccc3c(=O)[nH]2)C1=O (stereo not given) | -3.85% |
| Cc1nc2sccn2c1CNc1ccc(C(=O)O)cc1 | 11.7% |
| CC(C)(C)SCC(=O)NC(C)(C(N)=O)c1cccc(Cl)c1 (stereo not given) | 1.61% |
| C1CCCN(c2nc(C3CC3)no2)CC1 | -5.59% |
| CCCNC(=O)C(C)Nc1cccc(Oc2ccc(C#N)cn2)c1 (stereo not given) | -7.99% |
| CCN(C(=O)c1ccc2c(c1)OCO2)C1CC(=O)NC1=O (stereo not given) | -3.04% |
| Cc1n[nH]cc1CNCC(c1ccsc1)N(C)C (stereo not given) | 3.05% |
| Cc1ccc(C(=O)N2CCSCC2)cc1NC(=O)NCCO | -9.64% |
| CCc1csc(C2CCCN(C(=O)c3cnn(CC)c3)C2)n1 (stereo not given) | 4.73% |
| Cc1nn(C)c(C)c1CCC(=O)N1CCCC1Cn1cccn1 (stereo not given) | 1.78% |
| O=C(c1cccnc1)N1CCC2(CC1)CCN(Cc1ccccn1)C2=O | 2.78% |
| Cc1cc(C)c2ncn(CCOCCO)c(=O)c2c1 | 8.17% |
| O=C(O)c1cc(-c2ccncc2)cc(S(=O)(=O)NCc2ccccn2)c1 | -51.9% |
| CCSCC(C)NCc1cn2ccccc2n1 (stereo not given) | -7.38% |
| Cc1ccc(NC2CCCN(Cc3ccc(Cl)cc3)C2)nn1 (stereo not given) | -5.98% |
| COc1cccc2c1OCC(CNC(=O)CCn1cnnn1)C2 (stereo not given) | -144% |
| CC(C)c1nc(CN(C)C(=O)c2ccc3c(c2)OCC(=O)N3)cs1 | -4.15% |
| Cc1ccc(N2CCN(C(=O)C(O)c3cccc(Cl)c3)CC2=O)cc1 (stereo not given) | -5.01% |
| N#Cc1ccccc1C(=O)N1C[C@@H](CN2CCCCCC2)[C@@H](CO)C1 | 1.1% |
| Cc1ccnc(NC(=O)c2ccc(C)o2)c1 | -4.33% |
| O=C(O)C1CCN(C[C@H]2CC[C@@H](Cc3ccc4c(c3)OCO4)O2)CC1 | -7.48% |

| Structure (SMILES) | cytotoxicity at 10 µM |
| --- | --- |
| CC(C)C(O)C(=O)N1CCC2(CC1)c1nc[nH]c1CCN2S(C)(=O)=O (stereo not given) | -0.232% |
| O=C(c1ccc(O)cn1)N1CCOC(c2ccc(Cl)c(Cl)c2)C1 (stereo not given) | -4.57% |
| CN(CCO)C[C@@H]1CN(Cc2ccccc2-c2ccccc2)C[C@@H]1CO | -14% |
| CCCc1nc(N[C@H]2COC[C@@H]2N2CCCCC2)c2cnn(C)c2n1 | 0.727% |
| CCNC(=O)C1CCN(c2nc(-c3ccco3)nc3c2CCNCC3)C1 (stereo not given) | -5.87% |
| CN(Cc1n[nH]c(=O)n1Cc1cccs1)S(C)(=O)=O | -4.2% |
| O=C(O)[C@@H]1CN(C(=O)c2ccc(O)cc2)C[C@H]1c1cccc(F)c1 | -126% |
| CSc1ccccc1CN1CCCn2nc(CNC(=O)N(C)C)cc2C1 | -25.5% |
| Cc1nnc(NC(=O)NCc2ccoc2)s1 | -1.36% |
| Cc1csc(N2CCN(CC(=O)NCc3ccccn3)CC2C)n1 (stereo not given) | -4.04% |
| Cc1noc(C)c1C(=O)NCC(c1cccc(F)c1)N(C)C (stereo not given) | -13.1% |
| CC(C)Cc1noc(CN2CCN(C(=O)c3ccccc3F)CC2)n1 | -10.8% |
| Cc1nc(CN2CCCC(NCc3cnc(C(C)(C)C)s3)C2)no1 (stereo not given) | 0.38% |
| N#Cc1cccnc1N1CCCN(C(=O)CCc2nccs2)CC1 | -11.5% |
| CCc1nc(CN2CCCN(C(=O)CCOC(C)C)CC2)cs1 | -17.3% |
| COc1cc(C)c(C(C)NC(=O)NCCCn2cncn2)cc1OC (stereo not given) | -16.2% |
| Cc1noc(C(C)N2CCN(Cc3nnc(C4CC4)o3)CC2)n1 (stereo not given) | -11.8% |
| CCOc1ncccc1CNC(=O)Nc1cc(C)nn1C | 1.25% |
| O=C(NCC(F)(F)F)C1CSCN1S(=O)(=O)c1ccc(F)cc1Cl (stereo not given) | -12.8% |
| c1cnnc(N2CCCC2CNc2ncnc3sccc23)c1 (stereo not given) | -12.9% |
| O=C(c1ccc2c(c1)CCC2)N1CCC(c2n[nH]c(C3CC3)n2)CC1 | -8.06% |
| CN(Cc1cnn(-c2ccccc2)n1)C1CCCN(c2cccnn2)C1 (stereo not given) | -9.83% |

| Structure (SMILES) | cytotoxicity at 10 µM |
| --- | --- |
| CCOc1ncccc1C(=O)N1CCCC1c1c(C)nn(C)c1Cl (stereo not given) | 0.534% |
| Cc1ccc(CNCC2CCCN2c2cccnn2)s1 (stereo not given) | -4.38% |
| Cc1cnn(CC2CCCCN2C(=O)c2nccnc2N)c1 (stereo not given) | -3.03% |
| CCc1nc(C2CCCN(C(=O)c3cccc(Cl)c3)C2)no1 (stereo not given) | -7.55% |
| CCn1c(C)nnc1CN(C)C1CCN(CCOc2ccccc2)C1 (stereo not given) | 0.796% |
| CCn1cc(CN2CCCN(C(=O)c3ccoc3C)CC2)cn1 | -6.67% |
| O=S(=O)(CCN1CCOC(Cn2cccn2)C1)C(F)(F)F (stereo not given) | 3.78% |
| Cc1cccc2nc(C(=O)N3CCC(Nc4cccnn4)CC3)cn12 | -0.77% |
| Cc1ccoc1C(=O)N1CCOCC2(CCN(c3ncccn3)C2)C1 (stereo not given) | -7.23% |
| CCOCC1CN(Cc2ccoc2)Cc2nn(CC3CC3)cc21 (stereo not given) | -11.9% |
| COC[C@]12COC[C@H]1CN(Cc1ccc3ccccc3n1)C2 | 11.9% |
| O=C(NC1CC1)N1CC[C@H]2[C@H]1CCN2c1nncs1 | -4.94% |
| O=C1CO[C@@H]2CN(CC3CCOCC3)C[C@H]2N1Cc1ccncc1 | -139% |
| Cc1cnc(N2CCCn3c(nnc3CN(C)C(C)C)C2)nc1 | 4.42% |
| CO[C@@H]1CCN(C(=O)c2ccsc2)[C@@H]2CN(CC3CC3)C[C@@H]21 | -3.1% |
| Cn1cccc1CN1CCC2(CC1)CN(c1ccccc1)C(=O)CO2 | -130% |
| Cc1nnc(N2C[C@H](C(=O)NCC3CC3)[C@@H]3CCO[C@@H]3C2)s1 | 17.1% |
| c1cncc(CN2CCCn3nnc(CN4CCCC4)c3C2)c1 | 4.78% |
| CCOC[C@@H]1CC[C@H]2[C@H](CCN2Cc2c(C)noc2C)O1 | 10.5% |
| CCc1nccn1CC(=O)N1C[C@@H]2CC[C@H]1CN(C(=O)N(C)C)C2 | -4.67% |
| COc1ncccc1CN1CCC2[C@H]1CCN2CCN(C)C (stereo not given in full) | 2.77% |
| Cc1ncncc1C(=O)N1C[C@@H]2CC[C@H]1CN(C(=O)c1ccncc1)C2 | -7.61% |
